A word on the pKi: it is the Ki on a negative log10 scale, so that one unit is a factor of ten. A high value points to a low Ki.

The test system of data set [1] is Rattus norvegicus. The data set can be described thus: Neurotoxicity in Sprague-Dawley rat assessed as minimal motor impairment at 30 mg/kg, po after 2 hrs by rotorod test. To be noted: in vivo. (In general: Falling from the rotarod earlier than controls is read as motor impairment.)
In data set [2] the test system is Mus musculus. The data set can be described thus: Neurotoxicity in CF1 mouse assessed as minimal motor impairment at 100 mg/kg, ip after 4 hrs by rotorod test. Format: toxicity, organism-based. The arrangement: dose 100 mg/kg, route intraperitoneal. To be noted: in vivo. The essentials:
(§1)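 Rotarod neurotoxicity screen in mice dosed i.p. at 30, 100 or 300 mg/kg, read 0.5 or 4 h after dosing. The animal must stay on a rod rotating at 6 rpm without falling, measured 3 times within 1 min. A fall counts as minimal motor impairment. Result is recorded as impaired animals over animals used.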

Data set [3] deals with Mus musculus. The data set can be described thus: Anticonvulsant activity in CF1 mouse assessed as protection against subcutaneous metrazole-induced seizures at 100 mg/kg, ip after 4 hrs. Format: functional, organism-based. Also noted: dose 100 mg/kg. The essentials: (§2)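 Mice given compound i.p. at 30, 100 or 300 mg/kg and tested 0.5 or 4 h after dosing. Seizures were induced by maximal electroshock (MES) or subcutaneous metrazole (ScMet). Prevention of seizures counts as protection. Result is recorded as number of animals protected over number tested.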

For data set [4], the system named is Mus musculus. The data set is described as follows: Anticonvulsant activity in CF1 mouse assessed as protection against subcutaneous metrazole-induced seizures at 30 mg/kg, ip after 4 hrs. Format: functional, organism-based. Also noted: dose 30 mg/kg. Put shortly: as §2
Data set [5] concerns Mus musculus. The data set can be described thus: Neurotoxicity in CF1 mouse assessed as minimal motor impairment at 30 mg/kg, ip after 4 hrs by rotorod test. Format: toxicity, organism-based. The arrangement: dose 30 mg/kg, route intraperitoneal. The conditions noted are these: in vivo. Put shortly: as §1
For data set [6], the target named is T1, 5-hydroxytryptamine receptor 1A (Homo sapiens, UniProt P08908).
T1 sequence (P08908 whole entry): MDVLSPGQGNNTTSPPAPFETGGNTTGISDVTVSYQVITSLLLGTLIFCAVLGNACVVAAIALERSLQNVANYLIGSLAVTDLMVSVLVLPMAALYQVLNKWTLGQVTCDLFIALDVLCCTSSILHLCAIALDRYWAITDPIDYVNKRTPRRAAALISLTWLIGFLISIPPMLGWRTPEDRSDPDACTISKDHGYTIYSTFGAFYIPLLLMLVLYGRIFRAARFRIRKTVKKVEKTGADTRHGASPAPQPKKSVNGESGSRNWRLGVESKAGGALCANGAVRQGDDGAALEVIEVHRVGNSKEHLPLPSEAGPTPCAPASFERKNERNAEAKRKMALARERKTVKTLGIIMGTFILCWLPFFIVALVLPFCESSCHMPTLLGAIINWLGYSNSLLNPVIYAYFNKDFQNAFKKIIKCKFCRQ
The data set is described as follows: Displacement of [3H]8-OH-DPAT from human 5HT1A receptor expressed in HEK293 cells after 1 hr. Format: cell-based.

The subject of data set [7] is Rattus norvegicus. The data set can be described thus: Anticonvulsant activity in Sprague-Dawley rat assessed as protection against maximal electroshock-induced seizures at 30 mg/kg, po after 4 hrs. Format: functional, organism-based. The arrangement: dose 30 mg/kg. Put shortly:
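Rats dosed orally at 30 mg/kg and tested in MES at several time points after dosing. Protection means seizures were prevented. Result is recorded as number of animals protected over number tested.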
A general note: The maximal electroshock test induces tonic seizures with an electrical stimulus.

For data set [8], the system named is Mus musculus. The data set can be described thus: Neurotoxicity in CF1 mouse assessed as minimal motor impairment at 30 mg/kg, ip after 0.5 hrs by rotorod test. Format: toxicity, organism-based. Also noted: dose 30 mg/kg, route intraperitoneal. To be noted: in vivo. The essentials: as §1
Data set [9] deals with Rattus norvegicus. The data set can be described thus: Neurotoxicity in Sprague-Dawley rat assessed as minimal motor impairment at 30 mg/kg, po after 0.25 hrs by rotorod test. The conditions noted are these: in vivo.

SMILES strings stand for the structures. pKi: −log10 of the molar value. The source made the active and inactive calls. The rule behind the calls is not given here.

Turning to `Cl.Cl.Cl.O=c1c2ccc(Cl)cc2oc2c(CN3CCN(CCO)CC3)cccc12`, the Activity result in data set [1], in data set [2], in data set [5], in [8] and in [9] was “Non-toxic” throughout. The outcome in [3] and in data set [4] was inactive. In addition, the pKi in data set [6] was 5.35. Also, the outcome in [7] was Active.
